Experimental data: ChEMBL document CHEMBL3739273, “Synthesis, biological activity evaluation and molecular docking studies of novel coumarin substituted thiazolyl-3-aryl-pyrazole-4-carbaldehydes” (Bioorg Med Chem Lett, 2015)
Converted amounts (≈) assume the structure as drawn. The source made the active and inactive calls. The rule behind the calls is not given here.

Test system: not listed separately
Test: Anticancer activity against human DU145 cells assessed as cell viability after 48 hrs by MTT assay
Type: functional, cell-based
Conditions: DU-145, 48 h
How it was run: (§1)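 MTT cytotoxicity assay in human DU-145 prostate, MCF-7 breast and HeLa cervical cancer cell lines. Doxorubicin was the reference drug.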

Compound | IC50 [µM]
O=Cc1cn(-c2nc(-c3cc4ccccc4oc3=O)cs2)nc1-c1ccccc1 | > 100
Cc1ccc(-c2nn(-c3nc(-c4cc5ccccc5oc4=O)cs3)cc2C=O)cc1 | 50.2

Test system: MCF7
Test: Anticancer activity against human MCF7 cells assessed as cell viability after 48 hrs by MTT assay
Type: functional, cell-based
Conditions: MCF7, 48 h
How it was run: as §1

Compound | IC50 [µM]
O=Cc1cn(-c2nc(-c3cc4ccccc4oc3=O)cs2)nc1-c1ccccc1 | > 100
Cc1ccc(-c2nn(-c3nc(-c4cc5ccccc5oc4=O)cs3)cc2C=O)cc1 | 69.5

Test system: HeLa
Test: Anticancer activity against human HeLa cells assessed as cell viability after 48 hrs by MTT assay
Type: functional, cell-based
Conditions: not given
How it was run: as §1

Compound | IC50 [µM]
O=Cc1cn(-c2nc(-c3cc4ccccc4oc3=O)cs2)nc1-c1ccccc1 | > 100
Cc1ccc(-c2nn(-c3nc(-c4cc5ccccc5oc4=O)cs3)cc2C=O)cc1 | 37.4

Test system: Staphylococcus aureus
Test: Antibacterial activity against methicillin-resistant Staphylococcus aureus NCTC 13616 assessed as growth inhibition at 100 ug/ml after 24 hrs by agar well diffusion method
Type: functional, organism-based
Conditions: not given
How it was run: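 Agar well diffusion assay with compounds applied to wells at several concentrations, including the 100 level reported here. The zone of inhibition was measured in mm. Gentamycin sulfate was the standard drug.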

Compound | growth inhibition (GI)
O=Cc1cn(-c2nc(-c3cc4ccccc4oc3=O)cs2)nc1-c1ccccc1 | inactive
Cc1ccc(-c2nn(-c3nc(-c4cc5ccccc5oc4=O)cs3)cc2C=O)cc1 | inactive

Test system: Escherichia coli
Test: Antibacterial activity against Escherichia coli ATCC 8739 after 24 hrs by microtiter plate method
Type: functional
Conditions: not given
How it was run: (§2)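 Test concentrations reported in µg/mL. Gentamycin sulfate and ampicillin were the reference drugs.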

Compound | MIC [µg/mL]
GENTAMICIN | 2

Same assay, conditions: ATCC 8739, 24 h

Compound | MIC [µg/mL]
CC1(C)S[C@@H]2[C@H](NC(=O)[C@H](N)c3ccccc3)C(=O)N2[C@H]1C(=O)O [AMPICILLIN] | 10 (≈ 28.6 µM)
O=Cc1cn(-c2nc(-c3cc4ccccc4oc3=O)cs2)nc1-c1ccccc1 | 135 (≈ 338 µM)
Cc1ccc(-c2nn(-c3nc(-c4cc5ccccc5oc4=O)cs3)cc2C=O)cc1 | 132 (≈ 320 µM)

Test system: Klebsiella pneumoniae
Test: Antibacterial activity against Klebsiella pneumoniae ATCC 43816 after 24 hrs by microtiter plate method
Type: functional
Conditions: not given
How it was run: as §2

Compound | MIC [µg/mL]
GENTAMICIN | 4

Same assay, conditions: ATCC 43816, 24 h

Compound | MIC [µg/mL]
O=Cc1cn(-c2nc(-c3cc4ccccc4oc3=O)cs2)nc1-c1ccccc1 | 150 (≈ 376 µM)
Cc1ccc(-c2nn(-c3nc(-c4cc5ccccc5oc4=O)cs3)cc2C=O)cc1 | 150 (≈ 363 µM)

Test system: Proteus vulgaris
Test: Antibacterial activity against Proteus vulgaris ATCC 13315 after 24 hrs by microtiter plate method
Type: functional
Conditions: not given
How it was run: as §2

Compound | MIC [µg/mL]
GENTAMICIN | 4

Same assay, conditions: ATCC 13315, 24 h

Compound | MIC [µg/mL]
O=Cc1cn(-c2nc(-c3cc4ccccc4oc3=O)cs2)nc1-c1ccccc1 | 133 (≈ 333 µM)
Cc1ccc(-c2nn(-c3nc(-c4cc5ccccc5oc4=O)cs3)cc2C=O)cc1 | 150 (≈ 363 µM)

Test system: Staphylococcus aureus
Test: Antibacterial activity against methicillin-resistant Staphylococcus aureus NCTC 13616 after 24 hrs by microtiter plate method
Type: functional
Conditions: not given

Compound | MIC [µg/mL]
GENTAMICIN | 22

Same assay, conditions: NCTC 13616, 24 h

Compound | MIC [µg/mL]
CC1(C)S[C@@H]2[C@H](NC(=O)[C@H](N)c3ccccc3)C(=O)N2[C@H]1C(=O)O [AMPICILLIN] | 4 (≈ 11.4 µM)
O=Cc1cn(-c2nc(-c3cc4ccccc4oc3=O)cs2)nc1-c1ccccc1 | 150 (≈ 376 µM)
Cc1ccc(-c2nn(-c3nc(-c4cc5ccccc5oc4=O)cs3)cc2C=O)cc1 | 150 (≈ 363 µM)

Test system: Bacillus spizizenii
Test: Antibacterial activity against Bacillus subtilis ATCC 6633 after 24 hrs by microtiter plate method
Type: functional
Conditions: not given
How it was run: as §2

Compound | MIC [µg/mL]
GENTAMICIN | 45

Same assay, conditions: ATCC 6633, 24 h

Compound | MIC [µg/mL]
CC1(C)S[C@@H]2[C@H](NC(=O)[C@H](N)c3ccccc3)C(=O)N2[C@H]1C(=O)O [AMPICILLIN] | 5 (≈ 14.3 µM)
O=Cc1cn(-c2nc(-c3cc4ccccc4oc3=O)cs2)nc1-c1ccccc1 | 132 (≈ 330 µM)
Cc1ccc(-c2nn(-c3nc(-c4cc5ccccc5oc4=O)cs3)cc2C=O)cc1 | 150 (≈ 363 µM)

Test system: Bacillus cereus
Test: Antibacterial activity against Bacillus cereus ATCC 14579 after 24 hrs by microtiter plate method
Type: functional
Conditions: not given
How it was run: as §2

Compound | MIC [µg/mL]
GENTAMICIN | 10

Same assay, conditions: ATCC 14579, 24 h

Compound | MIC [µg/mL]
CC1(C)S[C@@H]2[C@H](NC(=O)[C@H](N)c3ccccc3)C(=O)N2[C@H]1C(=O)O [AMPICILLIN] | 4 (≈ 11.4 µM)
O=Cc1cn(-c2nc(-c3cc4ccccc4oc3=O)cs2)nc1-c1ccccc1 | 145 (≈ 363 µM)
Cc1ccc(-c2nn(-c3nc(-c4cc5ccccc5oc4=O)cs3)cc2C=O)cc1 | 135 (≈ 327 µM)

Test system: Escherichia coli
Test: Bactericidal activity against Escherichia coli ATCC 8739 after 24 hrs
Type: functional
Conditions: not given
How it was run: (§3)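 MBC determined by a standard MBC protocol alongside the MIC, with values in µg/mL. Gentamycin sulfate and ampicillin were the references.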

Compound | MBC99.9 [µg/mL]
GENTAMICIN | 8

Same assay, conditions: ATCC 8739, 24 h, read-out: MBC99.9

Compound | MBC [µg/mL]
CC1(C)S[C@@H]2[C@H](NC(=O)[C@H](N)c3ccccc3)C(=O)N2[C@H]1C(=O)O [AMPICILLIN] | 18 (≈ 51.5 µM)
O=Cc1cn(-c2nc(-c3cc4ccccc4oc3=O)cs2)nc1-c1ccccc1 | 270 (≈ 676 µM)
Cc1ccc(-c2nn(-c3nc(-c4cc5ccccc5oc4=O)cs3)cc2C=O)cc1 | 260 (≈ 629 µM)

Test system: Klebsiella pneumoniae
Test: Bactericidal activity against Klebsiella pneumoniae ATCC 43816 after 24 hrs
Type: functional
Conditions: not given
How it was run: as §3

Compound | MBC99.9 [µg/mL]
GENTAMICIN | 16

Same assay, conditions: ATCC 43816, 24 h, read-out: MBC99.9

Compound | MBC [µg/mL]
O=Cc1cn(-c2nc(-c3cc4ccccc4oc3=O)cs2)nc1-c1ccccc1 | 225 (≈ 563 µM)
Cc1ccc(-c2nn(-c3nc(-c4cc5ccccc5oc4=O)cs3)cc2C=O)cc1 | 300 (≈ 726 µM)

Test system: Proteus vulgaris
Test: Bactericidal activity against Proteus vulgaris ATCC 13315 after 24 hrs
Type: functional
Conditions: not given
How it was run: as §3

Compound | MBC99.9 [µg/mL]
GENTAMICIN | 8

Same assay, conditions: ATCC 13315, 24 h, read-out: MBC99.9

Compound | MBC [µg/mL]
O=Cc1cn(-c2nc(-c3cc4ccccc4oc3=O)cs2)nc1-c1ccccc1 | 200 (≈ 501 µM)
Cc1ccc(-c2nn(-c3nc(-c4cc5ccccc5oc4=O)cs3)cc2C=O)cc1 | 300 (≈ 726 µM)

Test system: Staphylococcus aureus
Test: Bactericidal activity against methicillin-resistant Staphylococcus aureus NCTC 13616 after 24 hrs
Type: functional
Conditions: not given
How it was run: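 MBC determined by a standard MBC protocol run alongside the MIC determination. Gentamycin sulfate and ampicillin served as reference drugs.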

Compound | MBC99.9 [µg/mL]
GENTAMICIN | 50

Same assay, conditions: NCTC 13616, 24 h, read-out: MBC99.9

Compound | MBC [µg/mL]
CC1(C)S[C@@H]2[C@H](NC(=O)[C@H](N)c3ccccc3)C(=O)N2[C@H]1C(=O)O [AMPICILLIN] | 6 (≈ 17.2 µM)
O=Cc1cn(-c2nc(-c3cc4ccccc4oc3=O)cs2)nc1-c1ccccc1 | 300 (≈ 751 µM)
Cc1ccc(-c2nn(-c3nc(-c4cc5ccccc5oc4=O)cs3)cc2C=O)cc1 | 300 (≈ 726 µM)

Test system: Bacillus spizizenii
Test: Bactericidal activity against Bacillus subtilis ATCC 6633 after 24 hrs
Type: functional
Conditions: not given
How it was run: as §3

Compound | MBC99.9 [µg/mL]
GENTAMICIN | 80

Same assay, conditions: ATCC 6633, 24 h, read-out: MBC99.9

Compound | MBC [µg/mL]
CC1(C)S[C@@H]2[C@H](NC(=O)[C@H](N)c3ccccc3)C(=O)N2[C@H]1C(=O)O [AMPICILLIN] | 10 (≈ 28.6 µM)
O=Cc1cn(-c2nc(-c3cc4ccccc4oc3=O)cs2)nc1-c1ccccc1 | 260 (≈ 651 µM)
Cc1ccc(-c2nn(-c3nc(-c4cc5ccccc5oc4=O)cs3)cc2C=O)cc1 | 300 (≈ 726 µM)

Test system: Bacillus cereus
Test: Bactericidal activity against Bacillus cereus ATCC 14579 after 24 hrs
Type: functional
Conditions: not given
How it was run: as §3

Compound | MBC99.9 [µg/mL]
GENTAMICIN | 22

Same assay, conditions: ATCC 14579, 24 h, read-out: MBC99.9

Compound | MBC [µg/mL]
CC1(C)S[C@@H]2[C@H](NC(=O)[C@H](N)c3ccccc3)C(=O)N2[C@H]1C(=O)O [AMPICILLIN] | 8 (≈ 22.9 µM)
O=Cc1cn(-c2nc(-c3cc4ccccc4oc3=O)cs2)nc1-c1ccccc1 | 290 (≈ 726 µM)
Cc1ccc(-c2nn(-c3nc(-c4cc5ccccc5oc4=O)cs3)cc2C=O)cc1 | 270 (≈ 653 µM)

Biological target: T1, Cytochrome P450 2A6 (Homo sapiens, UniProt P11509)
T1 sequence (P11509 whole entry): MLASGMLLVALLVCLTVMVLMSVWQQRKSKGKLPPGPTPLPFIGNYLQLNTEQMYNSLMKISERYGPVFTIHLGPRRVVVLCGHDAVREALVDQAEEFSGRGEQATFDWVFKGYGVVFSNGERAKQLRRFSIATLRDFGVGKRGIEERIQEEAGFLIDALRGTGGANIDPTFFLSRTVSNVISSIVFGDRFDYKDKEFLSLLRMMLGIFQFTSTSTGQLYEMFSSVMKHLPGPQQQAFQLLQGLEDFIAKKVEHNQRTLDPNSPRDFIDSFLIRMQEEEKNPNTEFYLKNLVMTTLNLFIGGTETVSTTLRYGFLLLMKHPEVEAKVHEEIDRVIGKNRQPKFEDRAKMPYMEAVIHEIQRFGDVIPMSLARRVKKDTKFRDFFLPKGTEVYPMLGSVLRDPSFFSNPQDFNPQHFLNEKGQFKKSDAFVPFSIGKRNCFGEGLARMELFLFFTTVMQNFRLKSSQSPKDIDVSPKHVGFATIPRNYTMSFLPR
Test: Inhibition of human microsomal CYP2A6
Type: ADME
Conditions: not given

Compound | Ki [µM]
O=Cc1cn(-c2nc(-c3cc4ccccc4oc3=O)cs2)nc1-c1ccccc1 | 0.013
Cc1ccc(-c2nn(-c3nc(-c4cc5ccccc5oc4=O)cs3)cc2C=O)cc1 | 0.011
